According to ChEMBL document CHEMBL3421610, “Antimalarial activity of 4-amidinoquinoline and 10-amidinobenzonaphthyridine derivatives” (J Med Chem, 2015):
pIC50: −log10 of the molar value. In brackets after ≈: the same amount, converted by molar mass. Activity calls are given as the source filed them. No cut-off for these calls is given here.

Tested on: Plasmodium falciparum
Test: Antimalarial activity against chloroquine-resistant Plasmodium falciparum W2 assessed as growth inhibition after 18 hrs by [3H]-hypoxanthine uptake assay
Format: functional, organism-based
Settings: not given
Outline: (§1)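 P. falciparum clones D6, W2 and TM91C235; modified semiautomated microdilution. Compounds in DMSO, diluted in RPMI 1640 with 10% human plasma, tested over (1.56-100) x 10^-9 M; final DMSO 0.25-0.5%. Inoculum 0.5% parasitemia, 1% hematocrit. 24 h incubation, then [3H]-hypoxanthine added, further 18 h. Harvested and read by scintillation counting; IC50 by nonlinear regression.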

| Structure (SMILES) | pIC50 |
| --- | --- |
| COc1ccc2nc3cc(Cl)ccc3c(N/C(=N/CCCN(C)C)C(C)C)c2n1 | 8.01 |
| CCN(CC)CCC/N=C(/Nc1c2ccc(Cl)cc2nc2ccc(OC)nc12)c1ccccc1 | 8.25 |
| CCN(CC)CCCN(CCCN(CC)CC)/C(=N\c1c2ccc(Cl)cc2nc2ccc(OC)nc12)C(C)C | 8.21 |
| COc1ccc2nc3cc(Cl)ccc3c(N/C(C)=N/CCCN(C)C)c2n1 | 7.00 |
| CCN(CC)CCN/C(C)=N\c1ccnc2cc(Cl)ccc12 | 6.53 |
| C/C(=N/c1ccnc2cc(Cl)ccc12)NCCc1ccncc1 | 6.21 |
| CC(C)/C(=N/c1ccnc2cc(Cl)ccc12)NC1CCN(Cc2ccccc2)CC1 | 7.23 |
| CCN(CC)CCCN(CCCN(CC)CC)/C(C)=N\c1ccnc2cc(Cl)ccc12 | 6.92 |

Tested on: Plasmodium berghei
Test: Antimalarial activity against erythrocytic stage of chloroquine resistant Plasmodium berghei ANKA infected in mouse assessed as cure rate at 120 mg/kg, po qd administered on day 3, 4 and 5 post infection measured 3 times per week for 30 days, starting from day 3 by Thompson test
Format: functional, organism-based
Set-up: dose 120 mg/kg
Settings: not given
Outline: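 Male mice of 16-20 g inoculated intraperitoneally with 5 x 10^6 erythrocytes infected with CQ-resistant P. berghei ANKA. Drug given orally as a suspension once daily on days 3, 4 and 5 post-infection, five mice per dose. Blood films from day 3, three times weekly for 30 days. Cure means parasite-negative on day 30 or surviving 30 days. Mice losing >20% body weight sacrificed.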

| Structure (SMILES) | Activity |
| --- | --- |
| COc1ccc2nc3cc(Cl)ccc3c(N/C(C)=N/CCCN(C)C)c2n1 | Active |

Tested on: Mus musculus
Test: Toxicity in mouse infected with erythrocytic stage of chloroquine resistant Plasmodium berghei ANKA up to 160 mg/kg, po qd administered on day 3, 4 and 5 post infection measured over 30 days
Format: organism-based, Erythrocyte
Set-up: dose 160 mg/kg, route oral
Settings: in vivo, 720 h
Outline: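 Male mice of 16-20 g infected intraperitoneally with CQ-resistant P. berghei ANKA (5 x 10^6 infected erythrocytes). Oral dosing once daily on days 3-5, five mice per group. Animals followed for 30 days by blood films; mice losing >20% body weight sacrificed.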

| Structure (SMILES) | Activity |
| --- | --- |
| COc1ccc2nc3cc(Cl)ccc3c(N/C(C)=N/CCCN(C)C)c2n1 | Non-toxic |

Tested on: not listed separately
Test: Half life in mouse liver microsomes at 1 uM by LC/MS analysis
Format: ADME
Settings: not given
Outline: (§2)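 Compound at 1 µM final, diluted from […], with 0.5 mg/mL pooled human or mouse liver microsomes, NADP, MgCl2 and 0.1 M PBS pH 7.4. Reaction started with 1 U/mL G6PD and shaken at 37 °C. Aliquots quenched in cold acetonitrile at 0, 10, 20, 30 and 60 min and quantified by LC/MS. Half-life from log plot of total ion chromatogram area remaining.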

| Structure (SMILES) | half-life at 1 µM [min] |
| --- | --- |
| COc1ccc2nc3cc(Cl)ccc3c(N/C(=N/CCCN(C)C)C(C)C)c2n1 | 46 |
| CCN(CC)CCC/N=C(/Nc1c2ccc(Cl)cc2nc2ccc(OC)nc12)c1ccccc1 | 26 |
| CCN(CC)CCCN(CCCN(CC)CC)/C(=N\c1c2ccc(Cl)cc2nc2ccc(OC)nc12)C(C)C | > 60 |
| COc1ccc2nc3cc(Cl)ccc3c(N/C(C)=N/CCCN(C)C)c2n1 | 42 |
| CCN(CC)CCN/C(C)=N\c1ccnc2cc(Cl)ccc12 | 18 |
| C/C(=N/c1ccnc2cc(Cl)ccc12)NCCc1ccncc1 | 13 |
| CC(C)/C(=N/c1ccnc2cc(Cl)ccc12)NC1CCN(Cc2ccccc2)CC1 | 30 |
| CCN(CC)CCCN(CCCN(CC)CC)/C(C)=N\c1ccnc2cc(Cl)ccc12 | > 60 |

Tested on: not listed separately
Test: Half life in human liver microsomes at 1 uM by LC/MS analysis
Format: ADME
Settings: not given
Outline: as §2

| Structure (SMILES) | half-life at 1 µM [min] |
| --- | --- |
| COc1ccc2nc3cc(Cl)ccc3c(N/C(=N/CCCN(C)C)C(C)C)c2n1 | 33 |
| CCN(CC)CCC/N=C(/Nc1c2ccc(Cl)cc2nc2ccc(OC)nc12)c1ccccc1 | 16 |
| CCN(CC)CCCN(CCCN(CC)CC)/C(=N\c1c2ccc(Cl)cc2nc2ccc(OC)nc12)C(C)C | > 60 |
| COc1ccc2nc3cc(Cl)ccc3c(N/C(C)=N/CCCN(C)C)c2n1 | > 60 |
| CCN(CC)CCN/C(C)=N\c1ccnc2cc(Cl)ccc12 | 26 |
| C/C(=N/c1ccnc2cc(Cl)ccc12)NCCc1ccncc1 | 47 |
| CC(C)/C(=N/c1ccnc2cc(Cl)ccc12)NC1CCN(Cc2ccccc2)CC1 | 25 |
| CCN(CC)CCCN(CCCN(CC)CC)/C(C)=N\c1ccnc2cc(Cl)ccc12 | > 60 |

Tested on: Plasmodium falciparum
Test: Antimalarial activity against chloroquine-sensitive Plasmodium falciparum D6 assessed as growth inhibition after 18 hrs by [3H]-hypoxanthine uptake assay
Format: functional, organism-based
Settings: not given
Outline: as §1

| Structure (SMILES) | pIC50 |
| --- | --- |
| COc1ccc2nc3cc(Cl)ccc3c(N/C(=N/CCCN(C)C)C(C)C)c2n1 | 8.66 |
| CCN(CC)CCC/N=C(/Nc1c2ccc(Cl)cc2nc2ccc(OC)nc12)c1ccccc1 | 8.77 |
| CCN(CC)CCCN(CCCN(CC)CC)/C(=N\c1c2ccc(Cl)cc2nc2ccc(OC)nc12)C(C)C | 8.96 |
| COc1ccc2nc3cc(Cl)ccc3c(N/C(C)=N/CCCN(C)C)c2n1 | 7.59 |
| CCN(CC)CCN/C(C)=N\c1ccnc2cc(Cl)ccc12 | 6.72 |
| C/C(=N/c1ccnc2cc(Cl)ccc12)NCCc1ccncc1 | 6.04 |
| CC(C)/C(=N/c1ccnc2cc(Cl)ccc12)NC1CCN(Cc2ccccc2)CC1 | 7.82 |
| CCN(CC)CCCN(CCCN(CC)CC)/C(C)=N\c1ccnc2cc(Cl)ccc12 | 7.82 |

Tested on: Plasmodium falciparum
Test: Antimalarial activity against chloroquine-resistant Plasmodium falciparum C235 assessed as growth inhibition after 18 hrs by [3H]-hypoxanthine uptake assay
Format: functional, organism-based
Settings: not given
Outline: as §1

| Structure (SMILES) | pIC50 |
| --- | --- |
| COc1ccc2nc3cc(Cl)ccc3c(N/C(=N/CCCN(C)C)C(C)C)c2n1 | 8.37 |
| CCN(CC)CCC/N=C(/Nc1c2ccc(Cl)cc2nc2ccc(OC)nc12)c1ccccc1 | 8.55 |
| CCN(CC)CCCN(CCCN(CC)CC)/C(=N\c1c2ccc(Cl)cc2nc2ccc(OC)nc12)C(C)C | 8.49 |
| COc1ccc2nc3cc(Cl)ccc3c(N/C(C)=N/CCCN(C)C)c2n1 | 7.29 |
| CCN(CC)CCN/C(C)=N\c1ccnc2cc(Cl)ccc12 | 6.74 |
| C/C(=N/c1ccnc2cc(Cl)ccc12)NCCc1ccncc1 | 6.14 |
| CC(C)/C(=N/c1ccnc2cc(Cl)ccc12)NC1CCN(Cc2ccccc2)CC1 | 7.51 |
| CCN(CC)CCCN(CCCN(CC)CC)/C(C)=N\c1ccnc2cc(Cl)ccc12 | 7.47 |

Molecular target: hERG (KCNH2) (Homo sapiens, UniProt Q12809)
Test: Inhibition of human ERG expressed in CHL cells assessed as tail current at 10 uM after 7 mins by patch clamp assay relative to control
Format: cell-based
Settings: CHL cells expressing human ERG

Chain of hERG (KCNH2) (Q12809 whole entry): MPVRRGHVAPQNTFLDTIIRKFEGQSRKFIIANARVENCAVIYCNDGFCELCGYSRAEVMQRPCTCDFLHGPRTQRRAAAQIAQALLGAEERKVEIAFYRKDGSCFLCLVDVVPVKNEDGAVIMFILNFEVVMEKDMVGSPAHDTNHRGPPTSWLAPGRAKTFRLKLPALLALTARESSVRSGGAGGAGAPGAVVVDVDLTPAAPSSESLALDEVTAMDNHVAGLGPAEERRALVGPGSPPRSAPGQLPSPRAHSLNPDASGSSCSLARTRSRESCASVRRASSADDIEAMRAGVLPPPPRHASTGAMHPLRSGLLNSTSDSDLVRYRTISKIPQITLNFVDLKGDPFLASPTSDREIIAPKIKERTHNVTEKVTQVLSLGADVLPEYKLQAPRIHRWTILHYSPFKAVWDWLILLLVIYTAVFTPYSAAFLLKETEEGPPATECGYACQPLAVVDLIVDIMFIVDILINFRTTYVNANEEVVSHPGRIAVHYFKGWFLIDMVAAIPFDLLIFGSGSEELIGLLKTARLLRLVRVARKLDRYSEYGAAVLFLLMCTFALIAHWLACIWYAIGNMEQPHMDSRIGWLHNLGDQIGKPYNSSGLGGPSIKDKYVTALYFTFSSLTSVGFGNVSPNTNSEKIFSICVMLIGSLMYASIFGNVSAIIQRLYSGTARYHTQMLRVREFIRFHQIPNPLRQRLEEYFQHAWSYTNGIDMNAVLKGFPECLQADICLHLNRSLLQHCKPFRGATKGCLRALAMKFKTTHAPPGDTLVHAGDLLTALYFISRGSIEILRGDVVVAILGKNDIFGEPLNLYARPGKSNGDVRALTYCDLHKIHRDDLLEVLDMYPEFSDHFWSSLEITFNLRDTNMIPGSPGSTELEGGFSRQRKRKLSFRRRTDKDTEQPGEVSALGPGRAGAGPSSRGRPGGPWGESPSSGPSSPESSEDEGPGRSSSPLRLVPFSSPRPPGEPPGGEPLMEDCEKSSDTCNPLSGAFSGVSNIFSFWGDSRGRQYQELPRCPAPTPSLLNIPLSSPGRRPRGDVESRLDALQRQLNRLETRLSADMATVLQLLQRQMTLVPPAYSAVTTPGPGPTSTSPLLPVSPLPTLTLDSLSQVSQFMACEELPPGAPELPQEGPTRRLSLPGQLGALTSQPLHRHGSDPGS

| Structure (SMILES) | inhibition at 7 min, 10 µM [%] |
| --- | --- |
| COc1ccc2nc3cc(Cl)ccc3c(N/C(=N/CCCN(C)C)C(C)C)c2n1 | 72.1 |
| CCN(CC)CCCN(CCCN(CC)CC)/C(=N\c1c2ccc(Cl)cc2nc2ccc(OC)nc12)C(C)C | 32.5 |
| COc1ccc2nc3cc(Cl)ccc3c(N/C(C)=N/CCCN(C)C)c2n1 | 91.5 |
| CC(C)/C(=N/c1ccnc2cc(Cl)ccc12)NC1CCN(Cc2ccccc2)CC1 | 51.8 |
| CCN(CC)CCCN(CCCN(CC)CC)/C(C)=N\c1ccnc2cc(Cl)ccc12 | 16.2 |

Tested on: HepG2
Test: Cytotoxicity against human HepG2 cells after 48 hrs by MTT assay
Format: cell-based
Settings: HepG2, 48 h
Outline: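 HepG2 cells in supplemented MEM, plated at 9570 cells/well in 384-well format and incubated overnight at 37 °C, 5% CO2. Twelve duplicate 1.6-fold dilutions, 57–10,000 ng/ml, incubated 48 h. MTT added for 1 h at room temperature in the dark, formazan dissolved in acidified isopropanol, absorbance read. IC50 by sigmoidal variable-slope nonlinear regression; tryptanthrin control.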

| Structure (SMILES) | IC50 [µg/mL] |
| --- | --- |
| COc1ccc2nc3cc(Cl)ccc3c(N/C(=N/CCCN(C)C)C(C)C)c2n1 | 3.56 (≈ 8.6 µM) |
| CCN(CC)CCC/N=C(/Nc1c2ccc(Cl)cc2nc2ccc(OC)nc12)c1ccccc1 | 3.7 (≈ 7.77 µM) |
| CCN(CC)CCCN(CCCN(CC)CC)/C(=N\c1c2ccc(Cl)cc2nc2ccc(OC)nc12)C(C)C | 0.668 (≈ 1.2 µM) |
| COc1ccc2nc3cc(Cl)ccc3c(N/C(C)=N/CCCN(C)C)c2n1 | 18.1 (≈ 46.8 µM) |
| CCN(CC)CCN/C(C)=N\c1ccnc2cc(Cl)ccc12 | 1.32 (≈ 4.15 µM) |
| C/C(=N/c1ccnc2cc(Cl)ccc12)NCCc1ccncc1 | 11.3 (≈ 34.7 µM) |
| CC(C)/C(=N/c1ccnc2cc(Cl)ccc12)NC1CCN(Cc2ccccc2)CC1 | 5.15 (≈ 12.2 µM) |
| CCN(CC)CCCN(CCCN(CC)CC)/C(C)=N\c1ccnc2cc(Cl)ccc12 | 3 (≈ 6.73 µM) |
